Measured values gathered from unrelated publications.
Protocols differ between the studies behind these lines.
Target: Macrophage-stimulating protein receptor (MST1R, Homo sapiens, UniProt Q04912)

| Compound | effect on | method | tested at | remaining binding [%] |
| --- | --- | --- | --- | --- |
| FC(F)(F)Oc1cccc(-c2cnc3ccc(-c4ccncc4)nn23)c1 | cell-free assay | competition with immobilised ligand | 5 µM | 79 |
| O=C(NCC1CCOCC1)c1n[nH]cc1NC(=O)c1c(F)cccc1F | binding | competition with immobilised ligand | 1 µM | 100 |
| CN(CCCC(F)(F)F)c1nccc(-c2cnn3ncccc23)n1 | binding |  | 1 µM | 100 |
| COc1cnc(Nc2cccc(S(N)(=O)=O)c2)nc1N1CCN(c2ccccc2)CC1 | binding | competition with immobilised ligand | 1 µM | 99 |
| O=C(c1ccc(Nc2nccc(-c3cc4ccccc4s3)n2)cc1)N1CCC(N2CCCC2)CC1 | binding | competition with immobilised ligand | 1 µM | 88 |
| Cc1c[nH]c2nccc(Oc3c(F)cc(Nc4cc(Cl)nc(N)n4)cc3F)c12 | cell-free assay | competition with immobilised ligand | 0.1 µM | 74 |
| C[C@@H]1CCN(c2nccc(-c3cnn4ncccc34)n2)C1 | binding |  | 1 µM | 100 |
| c1cncc(-c2cccc(Nc3nccc(NC4CCCCC4)n3)c2)c1 | binding | competition with immobilised ligand | 10 µM | 78 |
| COc1cnc(Nc2cccc(S(N)(=O)=O)c2)nc1N1CCN(c2ccccc2)C(=O)C1 | binding | competition with immobilised ligand | 1 µM | 100 |
| C[C@@]1(Cc2ccc(C#N)cc2)C(=O)N(c2cc(Cl)cc(Cl)c2)c2ncc(C(=O)NC3(c4nc(C5CCC5)no4)CC3)n21 | cell-free assay | competition with immobilised ligand | 1 µM | 100 |
| Cc1cnn2ncc(-c3ccnc(N(C)C)n3)c2c1 | binding |  | 1 µM | 71 |
| O=C(NCCCN1CCOCC1)c1ccc(Nc2ncc(Cl)c(-c3ccc(Cl)s3)n2)cc1 | binding | competition with immobilised ligand | 1 µM | 67 |
| F[C@@H]1CCN(c2nccc(-c3cnn4ncccc34)n2)C1 | binding |  | 1 µM | 100 |
| C[C@@H]1CN(c2cc(-c3n[nH]c4ccc(OC5(C)CC5)cc34)ncn2)C[C@H](C)O1 | cell-free assay | competition with immobilised ligand | 0.1 µM | 100 |
| O=C(c1ccc(Nc2ncc(Cl)c(-c3ccc(Cl)s3)n2)cc1)N1CCC(N2CCCC2)CC1 | binding | competition with immobilised ligand | 1 µM | 43 |
| CNC(=O)Nc1ccc2c(c1)[C@@]1(CC2)OC(=O)N(CC(=O)N(Cc2ccc(F)cc2)[C@@H](C)C(F)(F)F)C1=O | cell-free assay | competition with immobilised ligand | 1 µM | 100 |
| COc1ncc2cc3ccccc3nc2c1C#N | cell-free assay | competition with immobilised ligand | 5 µM | 100 |
| N[C@@H]1CCN(c2nccc(-c3cnn4ncccc34)n2)C1 | binding |  | 1 µM | 100 |
| O=C(Nc1cccnn1)N1CC(C/C=C/c2cncc(Oc3ccc(C(F)(F)F)cn3)n2)C1 | cell-free assay | competition with immobilised ligand | 1 µM | 100 |
| CN(C)c1nccc(-c2cnn3ncccc23)n1 | binding |  | 1 µM | 100 |
| CNC(=O)c1ccc(Nc2ncc(C(F)(F)F)c(NCc3nccnc3N(C)S(C)(=O)=O)n2)cc1 | cell-free assay | competition with immobilised ligand | 0.1 µM | 100 |
